Assay [1] deals with T1, Sterol O-acyltransferase 1 (Rattus norvegicus) (UniProt O70536).
T1 sequence (whole entry): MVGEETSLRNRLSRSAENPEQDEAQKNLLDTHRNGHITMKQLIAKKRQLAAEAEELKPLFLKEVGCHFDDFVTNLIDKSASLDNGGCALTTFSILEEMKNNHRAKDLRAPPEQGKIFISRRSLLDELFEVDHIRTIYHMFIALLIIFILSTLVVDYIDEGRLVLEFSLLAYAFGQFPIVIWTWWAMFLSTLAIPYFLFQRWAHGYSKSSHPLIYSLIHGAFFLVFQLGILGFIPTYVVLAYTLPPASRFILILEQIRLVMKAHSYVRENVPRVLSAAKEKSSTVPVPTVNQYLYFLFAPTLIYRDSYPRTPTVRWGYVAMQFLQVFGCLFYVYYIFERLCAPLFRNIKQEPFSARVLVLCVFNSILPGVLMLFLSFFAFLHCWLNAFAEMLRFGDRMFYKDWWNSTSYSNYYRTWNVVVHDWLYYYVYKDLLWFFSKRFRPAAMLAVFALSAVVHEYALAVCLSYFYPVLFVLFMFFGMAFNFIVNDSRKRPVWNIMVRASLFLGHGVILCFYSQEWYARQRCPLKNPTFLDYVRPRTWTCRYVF
The experiment in a line: Inhibition of Acyl coenzyme A:cholesterol acyltransferase in microsomal ACAT assay at 10 uM. The method, boiled down:
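Rat hepatic microsomes (12.5 μg protein) with 90 µM fatty-acid-free BSA in 0.1 M potassium phosphate, 2 mM DTT, pH 7.4. Compound added from DMSO stocks and preincubated 15 min at 37 °C. Reaction started with [³H]-oleoyl-CoA (10 μM final) and run 15 min at 37 °C. Aliquot spotted on silica TLC, developed, and radioactivity in the cholesteryl oleate band counted by scintillation.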

The test system of assay [2] is Cricetinae gen. sp. Nature of the assay: Percent reduction in plasma cholesterol was evaluated by hamster cholesterol absorption assay at the particular dose of 50 (mg/kg/day). In kind it is functional, Cricetulus griseus. The method, boiled down:
(§1)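 Hamsters fed cholesterol for 1 week while dosed daily (mg/kg/day). Read-out was inhibition of the rise in plasma cholesterol, measured by a cholesterol oxidase kit method.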

The subject of assay [3] is Cricetinae gen. sp. The experiment in a line: Percent reduction of hepatic cholesteryl esters was evaluated by hamster cholesterol absorption assay at the particular dose of 50 (mg/kg/day). Type of assay: functional, Cricetulus griseus. Summed up: (§2)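 Hamsters fed cholesterol for 1 week while dosed daily (mg/kg/day). Liver was Folch-extracted and neutral lipids were analysed by HPLC, giving the reduction in hepatic cholesteryl ester rise as the absorption marker. ED50 was taken from dose-response curves.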

Assay [4] has as its system Cricetinae gen. sp. The experiment in a line: Effective dose evaluated in hamster cholesterol absorption assay. Type of assay: functional. The method, boiled down: as §2
Assay [5] concerns Cricetinae gen. sp. Nature of the assay: Percent reduction in plasma cholesterol was evaluated by hamster cholesterol absorption assay at the particular dose of 10 (mg/kg/day). Type of assay: functional, Cricetulus griseus. The method, boiled down: as §1
Assay [6] relates to Cricetinae gen. sp. The experiment in a line: Percent reduction of hepatic cholesteryl esters was evaluated by hamster cholesterol absorption assay at the particular dose of 10 (mg/kg/day). In kind it is functional, Cricetulus griseus. The method, boiled down:
as §2

Assay [7] relates to Cricetinae gen. sp. Nature of the assay: Percent reduction in plasma cholesterol was evaluated by hamster cholesterol absorption assay at the particular dose of 100 (mg/kg/day). In kind it is functional, Cricetulus griseus. Summed up: as §1
Assay [8] relates to Cricetinae gen. sp. Nature of the assay: Percent reduction of hepatic cholesteryl esters was evaluated by hamster cholesterol absorption assay at the particular dose of 100 (mg/kg/day). In kind it is functional, Cricetulus griseus. The method, boiled down: as §2
In assay [9] the target is T2, Sterol O-acyltransferase 1 (Rattus norvegicus, UniProt O70536).
T2 sequence (O70536 whole entry): T1 sequence (whole entry)
Nature of the assay: Concentration required for 50% inhibition of Acyl coenzyme A:cholesterol acyltransferase activity using microsomal ACAT assay.

The test system of assay [10] is Cricetinae gen. sp. Nature of the assay: Percent reduction in plasma cholesterol was evaluated by hamster cholesterol absorption assay at the particular dose of 50(mg/kg/day). Type of assay: functional, Cricetulus griseus. Summed up:
as §1

Setting [11] is: Cricetinae gen. sp., read-out: ED50.

From ChEMBL document CHEMBL1127536, “2-Azetidinones as inhibitors of cholesterol absorption” (J Med Chem, 1994) come the findings set out here.

As a reminder, the inhibition is the change of the read-out against control, counted positive when it falls. Low values mean little suppression, high ones strong suppression. One may read the ED50 as the midpoint of the dose-response relation. Usually IC50 stands for the concentration needed to halve the response being measured. Read a low IC50 as higher potency.

For `CC[C@@]1(CCCc2ccccc2)C(=O)N(c2c(OC)cc(OC)cc2OC)[C@@H]1c1ccccc1`, the inhibition in assay [1] (10 uM) was 82%. Besides, the Reduction is listed as 0% in the assay on Cricetinae gen. sp. [2] and 31% in the assay on Cricetinae gen. sp. [3].

On to `COc1ccc([C@@H]2[C@H](CCCc3ccccc3)C(=O)N2c2ccc(OC)cc2)cc1`, for which the ED50 in the assay on Cricetinae gen. sp. [4] (setting [11]) came out at 11.5 mg/kg/day. Also, the Reduction in the assay with Cricetinae gen. sp. [5] turned out to be 17%; in the assay on Cricetinae gen. sp. [6], 55%.

`COc1ccc([C@@H]2[C@@H](CCCc3ccccc3)C(=O)N2c2ccc(OC)cc2)cc1` (racemic) [SCH-48461]: in the assay on Cricetinae gen. sp. [4], the ED50 worked out at 7.1 mg/kg/day. In addition, the Reduction with Cricetinae gen. sp. [5] is recorded as 21%; in the assay with Cricetinae gen. sp. [6] it was 60%.

For the molecule `COc1ccc(N2C(=O)[C@@](C(=O)Cc3ccccc3)(c3ccccc3)[C@H]2c2ccccc2)cc1`, the inhibition in assay [1] (25 uM, in the assay text read “at 25 uM” for “at 10 uM”) was found to be 83%. In addition, the figures for the Reduction in the assay on Cricetinae gen. sp. [7] and in the assay on Cricetinae gen. sp. [8] were 10% and 26%, respectively.

In turn, `CC[C@]1(CCCc2ccccc2)C(=O)N(c2c(OC)cc(OC)cc2OC)[C@@H]1c1ccccc1` came in with an inhibition in [1] (10 uM) of 42%. For the same molecule, the Reduction in the assay on Cricetinae gen. sp. [2] and in the assay on Cricetinae gen. sp. [3] was 0% each time.

With `COc1cc(OC)c(N2C(=O)[C@@H](CCCc3ccccc3)[C@H]2c2ccccc2)c(OC)c1`, in [1] (10 uM), the inhibition came out at 61%. Also, the values for the Reduction in the assay with Cricetinae gen. sp. [2] and with Cricetinae gen. sp. [3] were 0% and -20%, respectively.

`COc1ccc([C@@H]2[C@@H](CCCc3ccccc3)C(=O)N2c2ccc(OC)cc2)cc1` [SCH-48461] yielded an ED50 with Cricetinae gen. sp. [4] of 2.2 mg/kg/day. Further, the Reduction was determined as 43% in the assay with Cricetinae gen. sp. [5], 10% with Cricetinae gen. sp. [2], 93% in the assay on Cricetinae gen. sp. [6] and 0% in the assay with Cricetinae gen. sp. [3].

The molecule `COc1ccc(N2C(=O)[C@@](CCCc3ccccc3)(c3ccccc3)[C@H]2c2ccccc2)cc1` gave an IC50 in assay [9] of 6 µM. Moreover, the inhibition in [1] (10 uM) came to 84%. In addition, the values for the Reduction with Cricetinae gen. sp. [2] and with Cricetinae gen. sp. [3] were 11% and 16%, respectively.

On to `COc1ccc(N2C(=O)[C@@H](CCCc3ccccc3)[C@H]2c2ccccc2)cc1`, for which the inhibition in assay [1] (10 uM) is 28%. Also, the Reduction in the assay with Cricetinae gen. sp. [10] and with Cricetinae gen. sp. [3] was 0% throughout.

`CC[C@]1(CCCc2ccccc2)C(=O)N(c2ccc(OC)cc2)[C@@H]1c1ccccc1`: the inhibition in assay [1] (10 uM) is 33%. The Reduction in the assay on Cricetinae gen. sp. [2] worked out at 12%; in the assay with Cricetinae gen. sp. [3], 29%.

For the molecule `CC[C@]1(CCCc2ccccc2)CN(c2ccc(OC)cc2)C1=O`, the Reduction is on record as 10% in the assay on Cricetinae gen. sp. [2] and 0% in the assay on Cricetinae gen. sp. [3].

As for `CC[C@]1(CCCc2ccccc2)CN(c2c(OC)cc(OC)cc2OC)C1=O`, in assay [1] (10 uM), the inhibition came to 38%. The figures for the Reduction in the assay with Cricetinae gen. sp. [10] and in the assay with Cricetinae gen. sp. [3] were 7% and -29%, respectively.

`CCCCCCCCCCC(C)(C)C(=O)Nc1c(OC)cc(OC)cc1OC` [CL-976] gave an inhibition in [1] (10 uM) of 72%. Moreover, the ED50 with Cricetinae gen. sp. [4] (setting [11]) came out at 16 mg/kg/day. Besides, the Reduction in the assay with Cricetinae gen. sp. [5] worked out at 0%; in the assay on Cricetinae gen. sp. [6], 33%.
